# Measurements taken from article PMC5060091 (ChemMedChem, 2016).
# Where two headings read alike, the source gives them in different places.
# Columns and labels:
# [1] = system: Candida albicans ATCC 10231; assay: MIC, broth dilution, strain A; assay type: cell-based; conditions: Candida albicans
# In short: (§1)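 Broth dilution MIC assay on the Candida panel: C. albicans strains A–G, C. glabrata (H), C. krusei (I) and C. parapsilosis (J). Test compounds were delivered in DMSO, with DMSO kept below 1% in the assay. The MIC is reported in µg/mL, with µM in parentheses. Reference antifungals (a polyene and four azoles) were run alongside.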
# [2] = system: C. albicans ATCC 64124; assay: MIC, broth dilution, strain B; assay type: cell-based, Candida albicans; conditions: Candida albicans
# In short: as §1
# [3] = system: C. albicans ATCC MYA-2876(S); assay: MIC, broth dilution, strain C; assay type: cell-based, Candida albicans; conditions: Candida albicans
# In short: as §1
# [4] = system: C. albicans ATCC 90819(R); assay: MIC, broth dilution, strain D; assay type: cell-based, Candida albicans; conditions: Candida albicans
# In short: as §1
# [5] = system: C. albicans ATCC MYA-2310(S); assay: MIC, broth dilution, strain E; assay type: cell-based, Candida albicans; conditions: Candida albicans
# In short: as §1
# [6] = system: C. albicans ATCC MYA-1237(R); assay: MIC, broth dilution, strain F; assay type: cell-based, Candida albicans; conditions: Candida albicans
# In short: as §1
# [7] = system: C. albicans ATCC MYA-1003(R); assay: MIC, broth dilution, strain G; assay type: cell-based, Candida albicans; conditions: Candida albicans
# In short: as §1
# [8] = system: Aspergillus terreus ATCC MYA-3633; assay: MIC, broth dilution, strain M; assay type: cell-based; conditions: Aspergillus terreus
# [9] = system: Candida and Aspergillus strains; assay: MIC against whole panel of fungal strains; assay type: cell-based; conditions: read-out: MIC values against the panel of fungal strains
# In short: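 Whole-cell broth dilution MIC across Candida strains A–J and three Aspergillus strains: A. flavus ATCC MYA-3631, A. nidulans ATCC 38163 and A. terreus ATCC MYA-3633. Aspergillus was tested as freshly harvested spores. DMSO was below 1% in the assay. Values are given in µg/mL (and µM), with a polyene and four azoles as reference agents.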
# [10] = system: C. albicans ATCC 64124 (strain B); assay: Time-kill assay; assay type: cell-based, Candida albicans
# [11] = system: C. albicans ATCC 64124; conditions: strain B; azoles; previously reported; cited from earlier work
# [12] = system: C. albicans ATCC MYA-2876(S); conditions: strain C; azoles; previously reported; cited from earlier work
# [13] = system: C. albicans ATCC 90819(R); conditions: strain D; azoles; previously reported; cited from earlier work
# [14] = system: C. albicans ATCC MYA-2310(S); conditions: strain E; azoles; previously reported; cited from earlier work
# [15] = system: C. albicans ATCC 10231 (strain A); assay: ROS induction assay; assay type: cell-based, Candida albicans; conditions: 1× and 2× MIC, 1-h treatment; H2O2 1 mM
# In short: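 C. albicans ATCC 10231 cells were incubated 1 h at 37 °C with test compound at 1× or 2× MIC, with no drug (negative control), or with 1 mM H₂O₂ (positive control). DCFH-DA (40 µg/mL) was then added. ROS were detected and imaged by fluorescence microscopy.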
# [16] = read-out: MIC (MIC-0) in µM (parentheses)
smiles,measurement,setting,value
"C[C@@H]1[C@H](O)[C@@H](C)/C=C/C=C/C=C/C=C/C=C/C=C/C=C/[C@H](O[C@@H]2O[C@H](C)[C@@H](O)[C@H](N)[C@@H]2O)C[C@@H]2O[C@](O)(C[C@@H](O)C[C@@H](O)[C@H](O)CC[C@@H](O)C[C@@H](O)CC(=O)O[C@H]1C)C[C@H](O)[C@H]2C(=O)O [AmB, amphotericin B]",MIC,"[1]; ATCC10231, read-out: MIC (MIC-0)",3.9 µg/mL
same,MIC,"[1]; ATCC10231, read-out: MIC (MIC-0) in µM (parentheses)",4.22 µM
same,MIC,"[2]; ATCC64124, read-out: MIC (MIC-0)",3.9 µg/mL
same,MIC,"[2]; ATCC64124, read-out: MIC (MIC-0) in µM (parentheses)",4.22 µM
same,MIC,[3]; read-out: MIC (MIC-0),1.95 µg/mL
same,MIC,[3]; [16],2.11 µM
same,MIC,"[4]; ATCC90819, read-out: MIC (MIC-0)",0.98 µg/mL
same,MIC,"[4]; ATCC90819, read-out: MIC (MIC-0) in µM (parentheses)",1.06 µM
same,MIC,[5]; read-out: MIC (MIC-0),1.95 µg/mL
same,MIC,[5]; [16],2.11 µM
same,MIC,[6]; read-out: MIC (MIC-0),3.9 µg/mL
same,MIC,[6]; [16],4.22 µM
same,MIC,[7]; read-out: MIC (MIC-0),3.9 µg/mL
same,MIC,[7]; [16],4.22 µM
same,MIC,[8]; read-out: MIC (MIC-0),3.9 µg/mL
same,MIC,[8]; [16],4.22 µM
same,MIC,[9],0.98 to 15.6 µg/mL
same,time from which completely fungicidal,[10]; 2× MIC,6 h
same,time-kill effect,"[10]; 2× MIC (1 25, 2a 25, 3a 0.78, AmB 7.8 µg/mL)",completely fungicidal
"OC(Cn1cncn1)(Cn1cncn1)c1ccc(F)cc1F [FLC, fluconazole]",MIC (MIC-2),[11],> 125 µg/mL
same,MIC (MIC-2) in µM (parentheses),[11],> 408 µM
same,MIC (MIC-2),[12],15.6 µg/mL
same,MIC (MIC-2) in µM (parentheses),[12],51.0 µM
same,MIC (MIC-2),[13],> 125 µg/mL
same,MIC (MIC-2) in µM (parentheses),[13],> 408 µM
same,MIC (MIC-2),[14],> 125 µg/mL
same,MIC (MIC-2) in µM (parentheses),[14],> 408 µM
OO [H2O2],ROS induction (DCFH-DA fluorescence),[15],highly fluorescent
